# Results reported in PMC7485388 (ACS chemical biology, 2017).
# Entries after “also recorded” stand apart in the source; their conditions may differ.
# Legend:
# [1] = target: T1, EphB1 T697G (Homo sapiens, UniProt P54762, T697G); test: EphB1 autophosphorylation in transfected HEK293 cells; assay type: cell-based
# T1 sequence (P54762 18-984 T697G): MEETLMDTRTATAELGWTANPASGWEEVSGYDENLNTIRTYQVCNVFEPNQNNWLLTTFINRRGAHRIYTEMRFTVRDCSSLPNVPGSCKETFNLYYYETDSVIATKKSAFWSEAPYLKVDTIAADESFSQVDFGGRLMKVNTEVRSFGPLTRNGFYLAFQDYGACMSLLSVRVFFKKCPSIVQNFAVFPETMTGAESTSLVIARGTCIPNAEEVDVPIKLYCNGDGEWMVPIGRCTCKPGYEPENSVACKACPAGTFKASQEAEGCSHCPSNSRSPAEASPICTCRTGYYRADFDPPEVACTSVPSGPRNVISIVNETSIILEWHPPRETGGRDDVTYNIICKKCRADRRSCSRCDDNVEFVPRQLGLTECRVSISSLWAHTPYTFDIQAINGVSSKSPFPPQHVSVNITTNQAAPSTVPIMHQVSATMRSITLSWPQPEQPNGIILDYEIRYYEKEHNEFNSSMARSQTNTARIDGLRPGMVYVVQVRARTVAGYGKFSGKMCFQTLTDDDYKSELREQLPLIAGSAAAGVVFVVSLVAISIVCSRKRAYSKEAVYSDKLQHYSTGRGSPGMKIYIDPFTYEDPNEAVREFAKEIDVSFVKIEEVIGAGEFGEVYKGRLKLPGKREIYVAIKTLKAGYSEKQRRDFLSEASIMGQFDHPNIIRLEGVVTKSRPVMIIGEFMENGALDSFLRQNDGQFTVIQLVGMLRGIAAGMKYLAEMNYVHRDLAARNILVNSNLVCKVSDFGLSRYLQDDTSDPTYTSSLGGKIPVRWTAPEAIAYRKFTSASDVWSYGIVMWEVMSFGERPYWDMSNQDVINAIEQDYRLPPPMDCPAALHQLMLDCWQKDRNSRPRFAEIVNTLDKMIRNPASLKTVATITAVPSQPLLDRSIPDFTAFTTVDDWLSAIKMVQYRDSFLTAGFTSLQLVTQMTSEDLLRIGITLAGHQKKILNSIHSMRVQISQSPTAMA
# Outline: (§1)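 HEK293 cells transfected with Eph kinase variants were exposed to a range of test compound concentrations. Lysate protein was quantified by BCA and normalized before Western blotting. Blots were probed for phospho-EphB, total EphB1 or EphB3, and β-actin, giving autophosphorylation relative to total receptor.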
# [2] = tested on: EphB3 WT; test: EphB3 autophosphorylation in HEK293 cells co-expressing EphB3 WT; assay type: cell-based, human; conditions: 100 nM; HEK293 co-expressing EphB3 WT and EphB1 T697G; ephrin-B2 stimulation
# Outline: as §1
structure (smiles),measurement,setting,value
Cc1cccc(Cc2nn(C(C)(C)C)c3ncnc(N)c23)c1 [3MB-PP1],inhibition of the three EphB1 alleles in cells,"[1]; 100 nM, HEK293, tested on WT, G703C, T697G",only inhibited the analog-sensitive allele; also recorded: only inhibited EphB1^T697G
same,autophosphorylation of EphB1 T697G,"[1]; 100 nM, HEK293 co-expressing EphB3 WT and EphB1 T697G, ephrin-B2 stimulation",abolished
same,selectivity factor between the two EphB1 mutants (T697G over G703C),[1]; in cells,~ 500
same,autophosphorylation of EphB3 WT,[2],little effect
